Sampled rows, rich in hits. Any-hit rate of the full collection: about 27%.
CYP2C19 activ = activators of human cytochrome P450 2C19; 96,000 tested, under 10 active; activation factor at 5 µM; AID 1025; recombinant CYP2C19, luciferin-H EGE luminescence; hits give high values; 0 = fully inhibited enzyme, 1 = untreated enzyme;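 active means activation factor of at least 2 at 5 µM in the primary screen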;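 further: 0 = wells with 2.5 mM tranylcypromine and 1 = vehicle-only wells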
Target sequence (P33261 whole entry, looked up): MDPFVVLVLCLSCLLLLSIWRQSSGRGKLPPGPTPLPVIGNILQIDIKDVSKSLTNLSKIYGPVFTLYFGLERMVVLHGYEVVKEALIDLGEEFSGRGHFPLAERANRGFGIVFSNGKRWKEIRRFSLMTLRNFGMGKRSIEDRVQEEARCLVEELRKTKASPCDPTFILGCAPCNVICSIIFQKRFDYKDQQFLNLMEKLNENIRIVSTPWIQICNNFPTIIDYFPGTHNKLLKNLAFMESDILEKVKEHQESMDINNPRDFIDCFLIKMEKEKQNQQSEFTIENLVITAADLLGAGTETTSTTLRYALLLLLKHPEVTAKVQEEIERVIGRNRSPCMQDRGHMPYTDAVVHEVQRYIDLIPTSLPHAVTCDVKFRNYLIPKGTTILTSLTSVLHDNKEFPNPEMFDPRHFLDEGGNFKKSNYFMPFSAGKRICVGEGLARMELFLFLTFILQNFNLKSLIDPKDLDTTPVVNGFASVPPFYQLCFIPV
CYP2C19 inh = blocks human cytochrome P450 2C19. CYP2C19 Supersomes, luciferin-H EGE luminescence, 30 min. inhibition, % at 5 µM. AID 778. 21% of 96,000 active;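 active means CYP2C19 inhibition above a set limit at 5 µM in the primary screen, cut at about 50% in these data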;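 further: plate controls were negative control wells for no effect and 2.5 mM tranylcypromine positive control for full effect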
CYP2C9 inhib = inhibitors of human CYP2C9. P11712. CYP2C9 Supersomes, luciferin-H conversion, luminescence. inhibition, % at 5 µM. 20% of 96,000 active;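 active means blocking of liver enzyme CYP2C9 beyond about 50% at 5 µM, limit read from the data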
Cav32 inh = human Cav3.2 channel inhibition, primary screen. Cav3.2-expressing cells, Fluo-4 calcium fluorescence FDSS; hits give low values. B-score at 10 µM. 4% of 100,000 active. AID 449739;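 active means single-dose well whose peak fluorescence ratio is a statistical outlier from its plate by either plate-standardised score or position-corrected B-score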
Rev-RRE block = inhibitors of HIV-1 Rev-RRE RNA interaction; P05866; Rev peptide-RRE RNA binding, FRET; inhibition, % at 8 µM; 0.79% of 97,000 active; AID 704;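 active means inhibition above the screen-wide mean plus 3 SD, cut at about 35% in these data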;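 further: 0% = median DMSO wells and 100% = median Neomycin B control wells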
Target sequence (P05866 whole entry, looked up): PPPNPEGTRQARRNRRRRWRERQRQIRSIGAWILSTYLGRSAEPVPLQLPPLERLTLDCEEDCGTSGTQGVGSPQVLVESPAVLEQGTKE
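Assay system: labelled RRE RNA duplex and labelled Rev peptide / Medium: HEPES pH 7.5 salt buffer with EDTA / Reagent: labelled Rev peptide / Schedule: 5 + 15 min at 25 °C / Signal: FRET, excitation 480 nm, emission 540 nm donor and 671 nm acceptor / Benchmarks: DMSO and neomycin B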
CYP2C9 act = activators of human CYP2C9 | AID 1024 | P11712 | activation factor at 5 µM | 1.4% of 96,000 active | recombinant CYP2C9, luciferin-H conversion, luminescence; hits give high values; factor 1 = untreated enzyme, 0 = blocked;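 active means activation factor of 2 or more for CYP2C9 at a 5 µM dose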;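 further: 0 = sulfaphenazole-blocked wells and 1 = vehicle-only wells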
Starred values were filed as active, the others as inactive; . = no result shown.

SMILES | CYP2C19 activ | CYP2C19 inh | CYP2C9 inhib | Cav32 inh | Rev-RRE block | CYP2C9 act
Cc1ccccc1OCc1nc2ccccc2c(=O)n1N | 0.5 | 52.7* | 50.3* | -0.226 | 7.4 | 0.5
O=[N+]([O-])c1ccc(Sc2n[nH]c(-c3ccc(Cl)cc3Cl)n2)nc1 | 0.9 | 14.2 | 9.1 | -2.56 | -3.2 | 0.9
CCOC(=O)N1CCN(C(=O)c2ccc3c(=O)n(Cc4ccccc4)c(=S)[nH]c3c2)CC1 | 0.6 | 35.5 | 29.4 | -2.76 | -5.0 | 0.7
O=C(Oc1ccc(-c2nnco2)cc1)N1CCCCC1 | 0.2 | 77.4* | 29.5 | 1.83 | 2.9 | 0.7
CCS(=O)(=O)n1nc(-c2ccc(Cl)cc2)nc1N | 0.5 | 53.3* | 8.4 | 0.49 | . | 0.9
COC(=O)c1ccc(/C=N/n2cnnc2)cc1 | 0.5 | 47.3 | 28.8 | 0.566 | 1.6 | 0.7
CC(C)OCCCN1CN(S(=O)(=O)c2cccc(Cl)c2)c2nc3ccccc3nc21 | 0.5 | 54.5* | 80.7* | -2.04 | 7.6 | 0.2
COc1ccc(N2CCN(CCCNS(=O)(=O)c3c(C)noc3/C=C/N(C)C)CC2)cc1 | 1 | 0.8 | 61.9* | -1.84 | -2.0 | 0.4
COc1cccc(CN2CCN(S(=O)(=O)c3ccc(Br)cc3)CC2)c1 | 0.1 | 86.4* | 61.0* | -1.96 | 10.8 | 0.4
O=C(CN(Cc1ccccc1F)C(=O)Cn1nnc(-c2cccs2)n1)NC1CCCCC1 | 1 | 3.9 | 30.9 | -6.31* | -0.4 | 0.7
CCOC(=O)c1ccc(NC(=O)c2cn(-c3ccccc3)nc2-c2ccncc2)cc1 | 0.8 | 15.0 | 31.0 | 0.00825 | 4.2 | 0.7
Cc1ccc(S(=O)(=O)N(C)CCCC(=O)N2CCN(C=O)CC2)cc1 | 0.7 | 31.0 | 45.3 | 0.233 | 8.7 | 0.5
CCC(C)N1C(=O)CCC1C(=O)O (stereo unspecified) | 1.2 | -17.5 | -6.8 | -1.41 | 10.7 | 1.1
COCCNC(=O)C1CCN(S(=O)(=O)c2ccccc2)CC1 | 1 | 4.9 | 8.2 | 0.0153 | 1.9 | 0.9
COc1ccc(CCNC(=O)C2CCCN(Cc3nc(-c4ccccc4C)oc3C)C2)cc1OC (stereo unspecified) | 0.7 | 25.7 | 32.6 | . | 3.0 | 0.7
Cc1ccc2nc(NC(=O)CSc3nc4c(c(=O)n3C)SC(C)C4)sc2c1 (stereo unspecified) | 0.5 | 48.4 | 68.3* | -0.544 | 2.3 | 0.3
O=C1OC(OC2CCCCC2)(c2ccccc2)c2ccccc21 (stereo unspecified) | 0.9 | 8.8 | 26.0 | -0.763 | 22.2 | 0.7
CC(=O)c1cccc(NS(=O)(=O)c2ccc3c(c2)oc(=O)n3C)c1 | 0.6 | 43.1 | 24.7 | . | 4.7 | 0.8
CC(C)(C)NC(=O)CN(C(=O)CS(=O)CC(=O)Nc1ccc(F)cc1)c1ccc(Cl)cc1 (stereo unspecified) | 1 | 1.8 | 45.4 | -0.856 | 1.4 | 0.5
Fc1ccc(CSc2nc3ncccc3[nH]2)cc1 | 0.2 | 81.9* | 51.1* | . | 5.7 | 0.5
COc1ccc(CCNC(=O)c2oc3ccc(S(=O)(=O)N4CCOCC4)cc3c2C)cc1OC | 0.7 | 32.8 | 73.2* | 1.85 | 12.4 | 0.3
O=C(COC(=O)c1ccc(O)cc1)Nc1ccc(N2CCCCC2)cc1 | 0.4 | 64.0* | 73.6* | -0.851 | -3.6 | 0.3
CCC(=O)NCCSc1c[nH]c2ccccc12 | 0.7 | 28.0 | 35.3 | 0.109 | 9.9 | 0.6
C=CCSc1nnc(-c2cc3c(C(F)(F)F)nn(C)c3s2)n1C | 1 | -1.1 | -49.3 | -0.521 | 0.1 | 1.5
CCSC1=C(C#N)C(c2cccc(OC)c2)CC(=O)N1 (stereo unspecified) | 0.8 | 22.7 | 5.1 | . | 1.2 | 0.9
SMILES | CYP2C19 activ | CYP2C19 inh | CYP2C9 inhib | Cav32 inh | Rev-RRE block | CYP2C9 act
O=C(c1ccc2c(c1)OCCO2)N(c1ccccn1)C1CCCCC1 | 0.7 | 26.2 | 52.5* | 1.32 | 2.4 | 0.5
Cc1nc(NC(=O)COC(=O)C(NC(=O)c2ccco2)C(C)C)c(Cl)cc1Cl (stereo unspecified) | 0.1 | 94.7* | 23.9 | 0.742 | 5.5 | 0.8
CCOC(=O)c1oc2ccccc2c1NC(=O)COc1cccc(OC)c1 | 0.9 | 8.6 | 19.5 | -0.0665 | 7.8 | 0.8
C=CCc1ccccc1OCC(O)CN1CCN(c2ccccc2OC)CC1 (stereo unspecified) | 0.6 | 44.2 | -33.1 | -3.32 | 8.5 | 1.3
Cc1ccc(NC(=O)CCN2CCN(C/C=C/c3ccccc3)CC2)cc1C | 1 | 2.3 | -119.2 | . | 2.8 | 2.2*
O=C(c1cc2sccc2n1Cc1ccc(F)cc1)N1CCCc2ccccc21 | . | . | . | -3.79* | 21.8 | .
COc1cc(CNc2cc(C)ccc2C)cc(OC)c1OC | 0 | 98.1* | 82.4* | -0.529 | 3.2 | 0.2
COc1ccc(OC)c(-n2c(-c3cccc(O)c3)n[nH]c2=S)c1 | 1 | -4.7 | -3.8 | 0.688 | 1.4 | 1
Nc1c(NC2CCCCC2)c2ccccc2oc1=O | 0.7 | 35.0 | 16.8 | 0.0598 | 2.6 | 0.8
O=C(NCC1(c2ccccc2)CCCC1)C(=O)NCC1(c2ccccc2)CCCC1 | . | . | . | 0.787 | 7.5 | .
COCCNC(=O)C1=C(N)C(C(=O)Nc2ccc(C)c(S(=O)(=O)N3CCCCC3)c2)SC1=Nc1ccc(C)cc1C (stereo unspecified) | 0.8 | 23.9 | 75.4* | -2.79 | 1.3 | 0.2
CCOC(=O)c1c(NC(=O)CC2Nc3cc(C)c(C)cc3NC2=O)sc(C)c1C (stereo unspecified) | 0.6 | 43.7 | 68.6* | -0.564 | 12.4 | 0.3
O=C(CN1C(=O)C2CC=CCC2C1=O)Nc1nc2ccccc2[nH]1 (stereo unspecified) | 1 | -4.7 | 1.7 | -0.0673 | 4.2 | 1
Cc1ccc(S(=O)(=O)N2CCN(C3CC(=O)N(CCc4ccccc4)C3=O)CC2)cc1C (stereo unspecified) | 0.5 | 50.4* | -46.5 | -0.398 | 9.3 | 1.5
COc1ccc(NC(=O)CSc2nnc(CCC(=O)Nc3ccc(C)c(Cl)c3)n2C)cc1 | 0.9 | 12.0 | 65.5* | 0.215 | 4.7 | 0.3
N#C/C(=C\c1cc(Cl)cc(Cl)c1O)C(=O)NC1CCCCC1 | 1 | 0.3 | -18.3 | -2.54 | 44.6* | 1.2
CCCCNC(=O)COC(=O)c1ccc(Cl)c(S(N)(=O)=O)c1 | 1.1 | -13.9 | -49.3 | -0.586 | 7.7 | 1.5
C#Cc1ccc([C@@H]2C=C(C(=O)NCc3ccccc3)O[C@H](OCCCCO)C2)cc1 | . | . | . | -0.467 | . | .
NC(=O)c1ccc(-c2ccc(Br)cc2)o1 | 0.5 | 51.3* | 46.3 | -0.00166 | 4.4 | 0.5
O=c1cnnc(NCc2ccccc2)[nH]1 | 1.1 | -15.0 | -5.3 | 1.1 | 10.4 | 1.1
CN1CCN(/C=N/c2c(C#N)cnn2Cc2ccccc2)CC1 | 1.1 | -6.0 | -6.9 | -0.0639 | 3.8 | 1.1
CC1CCCCN1CC(=O)Nc1sc2c(c1C#N)CCC2 (stereo unspecified) | 0.5 | 50.9* | 61.1* | 0.247 | 8.2 | 0.4
CCOC(=O)N1CCC(NC(=O)c2cc3sccc3n2CC)CC1 | 1 | 3.2 | -14.9 | -0.0468 | 2.8 | 1.1
O=[N+]([O-])c1ccc(-c2cnc(SCc3ccccc3Cl)[nH]2)cc1 | 0.9 | 8.3 | 52.1* | -1.78 | 7.2 | 0.5

High-throughput results: PubChem BioAssay, several laboratories
